Experiment [1] relates to Hepatocyte. The experiment in a line: Hepatoprotective activity against H2O2-induced hepatotoxicity in Wistar rat hepatocytes assessed as reduction in glutamic pyruvate transaminase release after 1 hr relative to control. It is filed as functional, cell-based. In outline: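 Hepatocytes from male Wistar rats were isolated by collagenase perfusion and cultured for one day after plating. Cells were pretreated with or without compound for 1 h, then exposed to 12 mM H2O2 for 1.5 h. GPT released into the medium was measured by the Reitman-Frankel method. Relative protection (%) = 100 × (H2O2-treated − sample)/(H2O2-treated − unchallenged control). Mean ± SD, n = 3.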

The subject of experiment [2] is Hepatocyte. The experiment in a line: Hepatoprotective activity against H2O2-induced hepatotoxicity in Wistar rat hepatocytes assessed as reduction in glutamic pyruvate transaminase release at 100 uM after 1 hr relative to control. Type of experiment: functional, cell-based.

Calls of active or inactive are those of the source. The calls are words filed in the database; no cut-off is given here.

Take `O=C1C[C@@H](c2ccc(O)c(O)c2)Oc2cc(O)cc(O)c21`: the result in the experiment with Hepatocyte [1] was inactive.
On the same count and under the same terms, the same measure for `C[C@@H]1O[C@@H](Oc2c(-c3ccc(O)c(O)c3)oc3cc(O)cc(O)c3c2=O)[C@H](O)[C@H](O)[C@H]1O`: “inactive”; for `COc1cc(/C=C/c2ccc(O)cc2)cc(O[C@@H]2O[C@H](CO[C@@H]3OC[C@](O)(CO)[C@H]3O)[C@@H](O)[C@H](O)[C@H]2O)c1`: “Active”.
Same read-out and setting: then `O=C1C[C@@H](c2ccc(O)cc2)Oc2cc(O[C@@H]3O[C@H](CO)[C@@H](O)[C@H](O)[C@H]3O)cc(O)c21`, with “inactive”; and `O=C1C[C@@H](c2ccc(O)cc2)Oc2cc(O)cc(O)c21`, with “inactive”.
For the molecule `O=c1ccoc2cc(O[C@@H]3O[C@H](CO)[C@@H](O)[C@H](O)[C@H]3O)cc(O)c12`, in the experiment with Hepatocyte [1], the result was inactive.
Regarding `COc1cc(/C=C/c2ccc(O)cc2)cc(O[C@@H]2O[C@H](CO)[C@@H](O)[C@H](O)[C@H]2O)c1`, the result in the experiment on Hepatocyte [1] was Active.
As to `COc1cc(C2Oc3cc([C@H]4Oc5cc(O)cc(O)c5C(=O)[C@@H]4O)ccc3OC2CO)ccc1O` (stereo not given in full), the result in the experiment with Hepatocyte [2] was Active.
With `O=c1c(O)c(-c2ccc(O)c(O)c2)oc2cc(O)cc(O)c12`, the outcome with Hepatocyte [1] was Active.
In the case of `O=C1C[C@@H](c2ccc(O)c(O)c2)Oc2cc(O[C@@H]3O[C@H](CO)[C@@H](O)[C@H](O)[C@H]3O)cc(O)c21`, in the experiment with Hepatocyte [1], the outcome was inactive.

(Values after ChEMBL document CHEMBL1142569, “Two new hepatoprotective stilbene glycosides from Acer mono leaves” (J Nat Prod, 2005).)
